Active and inactive are the calls of the source. The calls are words filed in the database; no cut-off is given here.
How the values were obtained:
Leishmania donovani [1] = test: Antileishmanial activity against antimony-sensitive Leishmania donovani 200016 promastigotes in bone marrow-derived macrophages assessed as parasite suppression at 100 ug/ml; type: functional
Summary of the method: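 Fixed 72 h post-treatment and Giemsa-stained (10% v/v). Percent of 200 random cells infected was scored, and mean % suppression ± SE was taken against the control mean. Mann–Whitney U test vs control, p < 0.05 significant.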

Macrophage = test: Decrease in cellular glutathione levels in macrophages; type: functional, cell-based; details: Homo sapiens
[2] = Toxicity against bone marrow-derived macrophages; type: cell-based; details: human, macrophage
Leishmania donovani [3] = test: Antileishmanial activity against antimony-sensitive Leishmania donovani 200016 promastigotes in bone marrow-derived macrophages at 37 ug/ml; type: functional
Leishmania donovani [4] = test: Antileishmanial activity against antimony-sensitive Leishmania donovani 200016 promastigotes in bone marrow-derived macrophages; type: functional; details: read-out: LD50 (the source's name)
Summary of the method: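 After 72 h, cells fixed and stained with 10% v/v aqueous Giemsa; mean percentage of infected cells scored from 200 random cells. Mean percentage suppression ± SE computed against control mean; significance tested by Mann–Whitney U test, p < 0.05.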

SMILES | Activity (Leishmania donovani [1]) | also measured
CN1C(=O)CN(CCc2ccccc2)C(=O)c2ccccc21 | 19.6% | 
CN1C(=O)CN(CC2CCCCC2)C(=O)c2ccccc21 |  | Activity (Macrophage): Active; Activity [2]: Toxic; Activity (Leishmania donovani [3]): inactive
CCCN1CC(=O)N(C)c2ccccc2C1=O | 72% | 
O=C1N[C@@H](Cc2ccc(O)cc2)C(=O)Nc2ccccc21 | 64.4% | 
O=C1CNC(=O)c2ccccc2N1 | 19% | 
O=C1c2ccccc2NC[C@H]2CCCN12 | 61.7% | 
c1ccc2c(c1)CN1CCC[C@H]1CN2 | 23% | 
O=C1N[C@@H](Cc2ccccc2)C(=O)Nc2ccccc21 | 53.5% | 
c1ccc2c(c1)CN1CCC[C@@H]1CN2 | 67.8% | 
CN1C(=O)CN(CC2CCCCC2)C(=O)c2cc(Cl)ccc21 | 85% | Activity (Macrophage): Active; Activity (Leishmania donovani [3]): 73%; LC50 (Leishmania donovani [4]): 115 µM
O=C1Nc2ccccc2C(=O)N2CCC[C@@H]12 | 70.3% | 
O=C1Nc2ccccc2C(=O)N2CCC[C@H]12 | 85.4% | 
O=C1Nc2ccccc2C(=O)N2CSC[C@@H]12 | 33% | Activity [2]: Toxic
CC(C)C[C@@H]1NC(=O)c2ccccc2NC1=O | inactive | 
O=C1Nc2ccccc2C(=O)N2Cc3ccccc3C[C@@H]12 | 25% | 
CN1CC(=O)N(C)c2ccccc2C1=O | inactive | 
CN1C(=O)CN(CC2CC2)C(=O)c2ccccc21 | inactive | 
CN1C(=O)CN(C2CCCCC2)C(=O)c2ccccc21 | 26.4% | 
CCCCCCN1CC(=O)N(C)c2ccccc2C1=O | inactive | Activity [2]: Toxic
COc1cccc(CN2CC(=O)N(C)c3ccccc3C2=O)c1 | 54.6% | 
CN1C(=O)CN(c2ccccc2)C(=O)c2ccccc21 | inactive | 
O=C1N[C@H](Cc2ccccc2)C(=O)Nc2ccccc21 | 23% | 
C[C@@H]1NC(=O)c2ccccc2NC1=O | 28% | 
CN1C(=O)CN(Cc2ccccc2)C(=O)c2ccccc21 | 51% | 
O=C1c2ccccc2NC[C@@H]2CCCN12 | 70.6% | 

Reference: ChEMBL document CHEMBL1146298, “Identification of the benzodiazepines as a new class of antileishmanial agent” (Bioorg Med Chem Lett, 2007)
